Data: ChEMBL document CHEMBL4316611, “Design, synthesis and evaluation of novel (S)-tryptamine derivatives containing an allyl group and an aryl sulfonamide unit as anticancer agents” (Bioorg Med Chem Lett, 2019)

What was measured:
Assay type in all cases: functional, cell-based
HepG2 = assay: Cytotoxicity in human HepG2 cells assessed as reduction in cell viability incubated for 48 hrs by MTT assay; details: HepG2, 48 h
Summary of the method: (§1)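 MTT viability assay; cells exposed continuously to compounds for 48 h. IC50 values reported as mean ± SD. Cisplatin served as positive control.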

HeLa = assay: Cytotoxicity in human HeLa cells assessed as reduction in cell viability incubated for 48 hrs by MTT assay; summary of the method: as §1
CNE = assay: Cytotoxicity in human CNE1 cells assessed as reduction in cell viability incubated for 48 hrs by MTT assay; summary of the method: as §1
A549 = assay: Cytotoxicity in human A549 cells assessed as reduction in cell viability incubated for 48 hrs by MTT assay; details: A549, 48 h; summary of the method: as §1

Compound	IC50 (HepG2) [µM]	IC50 (HeLa) [µM]	IC50 (CNE) [µM]	IC50 (A549) [µM]
C=CC[C@@H](Cc1c[nH]c2ccccc12)NS(=O)(=O)c1ccc(Cl)cc1Cl	55.4	41.1	42.7	55.7
C=CC[C@@H](Cc1c[nH]c2ccccc12)NS(=O)(=O)c1ccc(F)cc1Cl	71.7	61.7	–	–
C=CC[C@@H](Cc1c[nH]c2ccccc12)NS(=O)(=O)c1ccc(C(F)(F)F)cc1Br	42.1	39.3	34.4	43.9
C=CC[C@@H](Cc1c[nH]c2ccccc12)NS(=O)(=O)c1ccc(Cl)c(C(F)(F)F)c1	24.4	42.8	28.8	34.3
C=CC[C@H](N)Cc1c[nH]c2ccccc12	> 100	> 100	> 100	> 100
C=CC[C@@H](Cc1c[nH]c2ccccc12)NS(=O)(=O)c1ccc(C(F)(F)F)cc1[N+](=O)[O-]	40.4	35.7	39.3	74.2
C=CC[C@@H](Cc1c[nH]c2ccccc12)NS(=O)(=O)c1ccc(Br)c(C)c1	52.2	46.7	38.6	54.1
C=CC[C@@H](Cc1c[nH]c2ccccc12)NS(=O)(=O)c1cccc2c(N(C)C)cccc12	52	34.5	36	52.4
C=CC[C@@H](Cc1c[nH]c2ccccc12)NS(=O)(=O)c1ccc(Cl)cc1F	78.4	74.4	–	–
C=CC[C@@H](Cc1c[nH]c2ccccc12)NS(=O)(=O)c1ccc(C(F)(F)F)cc1Cl	33.1	44.8	36.1	53
CCC[C@@H](Cc1c[nH]c2ccccc12)NS(=O)(=O)c1ccccc1	68.7	78.9	47.1	91.5
CCC[C@@H](Cc1c[nH]c2ccccc12)NS(=O)(=O)c1c(C(C)C)cc(C(C)C)cc1C(C)C	30.8	16.4	17.8	39.8
C=CC[C@@H](Cc1c[nH]c2ccccc12)NS(=O)(=O)c1ccc(OC(F)(F)F)cc1	36	57.3	39.9	57.8
C=CC[C@@H](Cc1c[nH]c2ccccc12)NS(=O)(=O)c1ccc(F)c(Cl)c1	38.2	33.8	34.2	41.6
C=CC[C@@H](Cc1c[nH]c2ccccc12)NS(=O)(=O)c1ccc(C)cc1	> 100	> 100	–	–
C=CC[C@@H](Cc1c[nH]c2ccccc12)NS(=O)(=O)c1cc(C)ccc1C	44.6	45.6	42	48.3
C=CC[C@@H](Cc1c[nH]c2ccccc12)NS(=O)(=O)c1cc(F)c(Br)cc1F	35.3	58.9	43.4	65
C=CC[C@@H](Cc1c[nH]c2ccccc12)NS(=O)(=O)c1ccc(F)c(C(F)(F)F)c1	36.3	32	27	38.5
C=CC[C@@H](Cc1c[nH]c2ccccc12)NS(=O)(=O)c1ccccc1Cl	> 100	> 100	–	–
C=CC[C@@H](Cc1c[nH]c2ccccc12)NS(=O)(=O)c1ccc(C(C)C)cc1	46.4	43.5	43.6	53
C=CC[C@@H](Cc1c[nH]c2ccccc12)NS(=O)(=O)c1ccc(F)cc1	> 100	> 100	–	–

Compound	IC50 (HepG2) [µM]	IC50 (HeLa) [µM]	IC50 (CNE) [µM]	IC50 (A549) [µM]
C=CC[C@@H](Cc1c[nH]c2ccccc12)NS(=O)(=O)c1ccccc1OC(F)(F)F	39.5	68.2	66.9	65.9
C=CC[C@@H](Cc1c[nH]c2ccccc12)NS(=O)(=O)c1ccc(Cl)cc1[N+](=O)[O-]	71.3	67.9	–	–
C=CC[C@@H](Cc1c[nH]c2ccccc12)NS(=O)(=O)c1c(C)cc(C)cc1C	37.2	35.3	31.5	40.4
C=CC[C@@H](Cc1c[nH]c2ccccc12)NS(=O)(=O)c1ccc(Br)cc1	39.6	61	41.2	58.6
C=CC[C@@H](Cc1c[nH]c2ccccc12)NS(=O)(=O)c1ccc(C(F)(F)F)cc1	51.8	41.7	38.1	49.9
C=CC[C@@H](Cc1c[nH]c2ccccc12)NS(=O)(=O)c1cc(Cl)c(F)cc1F	33.2	46.9	34.2	50.7
C=CC[C@@H](Cc1c[nH]c2ccccc12)NS(=O)(=O)c1ccc(Br)cc1F	58.7	58.5	–	–
C=CC[C@@H](Cc1c[nH]c2ccccc12)NS(=O)(=O)c1ccc(-c2ccccc2)cc1	43	34.5	34.5	33.6
C=CC[C@@H](Cc1c[nH]c2ccccc12)NS(=O)(=O)c1ccc(CCC)cc1	58.4	67.1	–	–
C=CC[C@@H](Cc1c[nH]c2ccccc12)NS(=O)(=O)c1cccc(C(F)(F)F)c1	46.9	45.1	40.7	52.1
CCC[C@H](N)Cc1c[nH]c2ccccc12	> 100	> 100	> 100	> 100
C=CC[C@@H](Cc1c[nH]c2ccccc12)NS(=O)(=O)c1ccc(Br)c(F)c1	58.1	54.5	–	–
C=CC[C@@H](Cc1c[nH]c2ccccc12)NS(=O)(=O)c1c(C)c(C)cc(C)c1C	24.7	26.1	26.3	29.9
C=CC[C@@H](Cc1c[nH]c2ccccc12)NS(=O)(=O)c1ccccc1	58.4	69.5	40.8	77.1
C=CC[C@@H](Cc1c[nH]c2ccccc12)NS(=O)(=O)c1ccc(Br)cc1Cl	54.3	53.5	38.5	48.8
C=CC[C@@H](Cc1c[nH]c2ccccc12)NS(=O)(=O)c1ccc(Cl)c([N+](=O)[O-])c1	89.7	53.2	–	–
C=CC[C@@H](Cc1c[nH]c2ccccc12)NS(=O)(=O)c1cc(C(F)(F)F)cc(C(F)(F)F)c1	21.9	30.2	24.1	35.6
C=CC[C@@H](Cc1c[nH]c2ccccc12)NS(=O)(=O)c1ccc2ccccc2c1	44.9	52.7	45.2	55.5
C=CC[C@@H](Cc1c[nH]c2ccccc12)NS(=O)(=O)c1ccc(C)c(F)c1	39.1	43.6	39.8	70.2
C=CC[C@@H](Cc1c[nH]c2ccccc12)NS(=O)(=O)c1cc(Br)cc(C(F)(F)F)c1	25.3	31.9	22.9	29.3
C=CC[C@@H](Cc1c[nH]c2ccccc12)NS(=O)(=O)c1cccc(Br)c1	58.9	40.5	48	52.1
